Yeast lifespan up: extends the lifespan of yeast. S. cerevisiae growth with nicotinamide, OD615; deaD strain in restrictive glucose medium. hit rate 0.68% among 130,000. inhibition of the nicotinamide effect, % at 10 µM;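 active = inhibition above a set limit, placed 3 SD over the median of all compounds, cut at about 26% in these data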;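 note: 0% = nicotinamide-treated wells and 100% = cells grown without nicotinamide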
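Assay system: engineered S. cerevisiae DeaD replicative-lifespan strain, galactose-grown log-phase cells; Buffer or medium: CSMM-D glucose medium, restrictive; Probe or stimulus: nicotinamide 1.5 mM; Compound: single dose 10 µM compound, 0.25% DMSO; Schedule: 4 h preincubation then 48 h treatment at 30 °C; Technique: OD615 measurement.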
Measles CPE: protection of cells from measles virus; Measles virus-infected cells, CPE protection, absorbance; protection (pct of control), % at 4 µM; hit rate 1.5% among 140,000; AID 841; in the data active = protection mostly above about 24%, no sharp cut-off; inactive = mostly below about 26%
RAM network inh: yeast RAM network inhibition; hit rate 1.8% among 190,000; S. cerevisiae dse1pr::URA3 reporter, 5-FOA growth OD615, 2 d; analog-sensitive cbk1-as2 kinase mutant strain; inhibition, % at 50 µM;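 active = inhibition above a set limit, 3 SD over mean compound inhibition, cut at about 8.4% in these data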;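 note: 0% = DMSO-only wells with no growth and 100% = 10 µM 1-NA-PP1 full growth; inhibition rescues growth on 5-FOA so higher OD means more RAM inhibition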
BB579 growth dn: chemicals that inhibit yeast BB579 growth in restrictive medium (lifespan-shortening candidates); S. cerevisiae BB579 growth, OD615, 48 h; inhibition, % at 10 µM; hit rate 0.51% among 140,000; AID 804;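 active = inhibition above a set limit, 3 SD over the mean compound inhibition, cut at about 44% in these data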
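Material: Saccharomyces cerevisiae DeaD strain BB579, replicative lifespan model yeast; buffer or medium: CSMM-D restrictive synthetic medium containing dextrose (glucose); compound: 10 µM single dose, DMSO 0.25%; timing: 48 h compound exposure at 30 °C after 4 h preincubation; signal: turbidity as optical density at 615 nm; benchmarks: positive control amphotericin B 10 µg/mL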
An asterisk follows results filed as active. An excerpt weighted towards active compounds, which were near 3.6% of everything screened.

How did COc1ccccc1NC(=O)Nc1nnc(C(C)C)s1 do in these assays?
Yeast lifespan up: -8; Measles CPE: 55*; RAM network inh: 0; BB579 growth dn: -12

How did COc1cccc(-n2nnnc2S(C)(=O)=O)c1 do in these assays?
Yeast lifespan up: 18; Measles CPE: 13; RAM network inh: -1; BB579 growth dn: 74*

How did O=C(OCC(=O)N1CCCc2ccccc21)c1cccnc1Cl do in these assays?
Yeast lifespan up: -1; Measles CPE: 39*; RAM network inh: -1; BB579 growth dn: -26

What do the screens show for `COc1ccc(NC(=O)/C(=C\c2ccncc2)NC(=O)c2ccccc2)cc1`?
RAM network inh: 1

Results for CCOc1ccc2nc(SCC(=O)Nc3nonc3C)[nH]c2c1 ?
RAM network inh: 9.1*

What do the screens show for `COc1ccc2nc(Nc3nc(CSc4ccc(C)cc4)cc(=O)[nH]3)nc(C)c2c1`?
RAM network inh: 11*

Results for Cc1sc(C(=O)Nc2ccc3ccccc3c2)cc1CC(=O)O ?
RAM network inh: 8

How did CCCCCCN1CC(C(=O)OCC)C(=O)C1=O (configuration not stated) do in these assays?
Yeast lifespan up: 50*; Measles CPE: 12; RAM network inh: -1; BB579 growth dn: -4

What do the screens show for `CCCCOc1ccc(Cc2c(Cl)nc(SC)nc2N2CCOCC2)cc1`?
Yeast lifespan up: 6; Measles CPE: 3; RAM network inh: 8; BB579 growth dn: -45

How did COc1cc(OC)nc(Oc2ccccc2C(=O)Oc2ccc(Cl)cc2)n1 do in these assays?
Yeast lifespan up: 4; Measles CPE: 31; RAM network inh: 7; BB579 growth dn: -83

How did O=C(O)CCCC(=O)Nc1cccc(C(F)(F)F)c1 do in these assays?
Yeast lifespan up: -5; Measles CPE: 22; RAM network inh: 0; BB579 growth dn: -25

How did O=S(=O)(Nc1ccc(O)c(Sc2nc3ccccc3s2)c1)c1ccc(F)cc1 do in these assays?
Yeast lifespan up: 9; Measles CPE: 15; RAM network inh: 8.9*; BB579 growth dn: -54

Results for CCCCCC/C(C)=C1/SC(=S)NC1=O ?
Yeast lifespan up: -13; Measles CPE: 3; RAM network inh: 2; BB579 growth dn: 95*

What do the screens show for `CCCNC(=O)c1cccc(C(F)(F)F)c1`?
Yeast lifespan up: -9; Measles CPE: 27*; RAM network inh: 4; BB579 growth dn: 10

What do the screens show for `Cc1cccnc1NC(=S)Nc1ccc(Br)cc1Cl`?
RAM network inh: 8.5*

Results for COCCCn1c(=S)[nH]c2sc3c(c2c1=O)CCCS3 ?
RAM network inh: 2

Results for Cc1ccc(/C=C/C(=O)c2ccccc(=O)c2O)c(C)c1 ?
Yeast lifespan up: -11; Measles CPE: 8; RAM network inh: 2; BB579 growth dn: 99*

Results for CCOC(=O)c1ccc2c(c1)C1C=CCC1C(C(=O)O)N2 (configuration not stated) ?
Yeast lifespan up: -9; Measles CPE: 2; RAM network inh: 9.7*; BB579 growth dn: -34

What do the screens show for `CCOCCCn1c(=S)[nH]c2cc(C(=O)NCC(OC)OC)ccc2c1=O`?
RAM network inh: 1

What do the screens show for `COc1cccc(/C=C/C(=O)Oc2ccc(C(=O)c3ccc(F)cc3)cc2)c1`?
Yeast lifespan up: 3; Measles CPE: 26; RAM network inh: 8.7*; BB579 growth dn: -21

How did Cc1cc2oc(=O)cc(Cn3nnc(-c4ccc(Cl)cc4)n3)c2cc1C(C)C do in these assays?
Yeast lifespan up: -2; Measles CPE: 7; RAM network inh: 3; BB579 growth dn: -40

What do the screens show for `O=C(c1ccc(C(F)(F)F)cc1)C1CCCN(C(=O)CN2C(=O)CSC2=O)C1` (configuration not stated)?
RAM network inh: 0

Results for CCOC(=O)c1ccc(NC(=O)c2cn(-c3ccccc3)nc2-c2ccncc2)cc1 ?
Yeast lifespan up: -17; Measles CPE: 3; RAM network inh: 2; BB579 growth dn: -18

Results for COc1ccc(/C=C2/N=C3CCCCCN3C2=O)cc1 ?
RAM network inh: 0

Results for FC(F)(F)c1ccc(Oc2ccc3cc(Br)ccc3c2)nc1 ?
Yeast lifespan up: 4; RAM network inh: 5; BB579 growth dn: 0

How did Cc1ccccc1-c1nc2cc(Cl)ccc2o1 do in these assays?
Yeast lifespan up: -22; Measles CPE: 15; RAM network inh: 4; BB579 growth dn: -36

How did Fc1cc(F)cc(NC(=S)Nc2ccccc2N2CCOCC2)c1 do in these assays?
RAM network inh: -1

What do the screens show for `Cc1ccc2cc(CCNS(=O)(=O)c3ccc(F)cc3)c(=O)[nH]c2c1C`?
RAM network inh: 8.5*

What do the screens show for `O=C(O)c1cccn1Cc1ccccc1F`?
Yeast lifespan up: 6; Measles CPE: 44*; RAM network inh: 0; BB579 growth dn: -1

What do the screens show for `NNC(=O)c1ccc(COc2cccc3ccccc23)cc1`?
Yeast lifespan up: -8; Measles CPE: 7; RAM network inh: -1; BB579 growth dn: 90*

Results for CC(C)Cc1c(O)nc(SCCN2CCOCC2)[nH]c1=O ?
Yeast lifespan up: -3; Measles CPE: 72*; RAM network inh: 1; BB579 growth dn: -3

What do the screens show for `O=c1[nH]c(CSc2ccccn2)nc2c1oc1ccccc12`?
RAM network inh: 1

What do the screens show for `C=C(C)c1cccc(C(C)(C)NC(=O)Nc2cc(C)ccc2OC)c1`?
Yeast lifespan up: -20; Measles CPE: 60*; RAM network inh: 7; BB579 growth dn: -38

What do the screens show for `CC(C)/C(=N\NS(=O)(=O)c1ccc(Br)cc1)c1cccs1`?
RAM network inh: 1

What do the screens show for `COc1cc(/C=C2\SC(=S)N(CC(=O)Nc3ccccn3)C2=O)cc(OC)c1OC`?
Yeast lifespan up: -4; Measles CPE: 8; RAM network inh: 6; BB579 growth dn: -38

How did CCCOC(=O)C1=C(C)NC2=C(C(=O)C(C(=O)OC)C(C)C2)C1c1ccc(N(CC)CC)cc1 (configuration not stated) do in these assays?
Yeast lifespan up: -1; Measles CPE: 3; RAM network inh: 1; BB579 growth dn: -25

How did Cc1cc(C)c(S(=O)(=O)c2ccccc2)c(OC(=O)c2cc(F)c(F)cc2Cl)n1 do in these assays?
Yeast lifespan up: 43*; Measles CPE: 4; RAM network inh: 1; BB579 growth dn: -68

How did S=C(NCc1ccc(Cl)cc1Cl)NC1CCCCC1 do in these assays?
Yeast lifespan up: 4; Measles CPE: 4; RAM network inh: 8; BB579 growth dn: 71*

What do the screens show for `FC(F)(F)c1cc(-c2ccco2)nc(NCc2ccco2)n1`?
Yeast lifespan up: -14; Measles CPE: 5; RAM network inh: 2; BB579 growth dn: -38

Results for CC1CCCC2(C1)NC(=S)c1c(sc3c1CCCC3)N2 (configuration not stated) ?
Yeast lifespan up: -15; Measles CPE: 26; RAM network inh: 2; BB579 growth dn: 86*
